The target in assay [1] is T1, Prostaglandin G/H synthase 1 (Ovis aries, UniProt P05979).
T1 sequence (P05979 whole entry): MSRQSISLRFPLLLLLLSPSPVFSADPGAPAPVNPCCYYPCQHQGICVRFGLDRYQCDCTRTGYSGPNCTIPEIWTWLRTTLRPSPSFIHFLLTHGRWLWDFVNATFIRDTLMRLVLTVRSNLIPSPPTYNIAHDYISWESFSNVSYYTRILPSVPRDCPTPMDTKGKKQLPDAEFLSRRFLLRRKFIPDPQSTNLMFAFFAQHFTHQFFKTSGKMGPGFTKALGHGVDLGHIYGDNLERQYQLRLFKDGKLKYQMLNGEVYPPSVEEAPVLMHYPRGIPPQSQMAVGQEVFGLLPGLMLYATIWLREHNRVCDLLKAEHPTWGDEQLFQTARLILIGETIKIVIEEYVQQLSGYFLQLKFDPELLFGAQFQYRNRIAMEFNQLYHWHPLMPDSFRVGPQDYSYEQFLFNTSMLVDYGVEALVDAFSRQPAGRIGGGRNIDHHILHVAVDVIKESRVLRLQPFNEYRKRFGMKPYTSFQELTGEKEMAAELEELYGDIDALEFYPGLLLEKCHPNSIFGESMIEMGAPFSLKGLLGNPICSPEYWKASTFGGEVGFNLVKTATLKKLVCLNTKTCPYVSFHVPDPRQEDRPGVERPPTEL
In words: Inhibition of ovine COX1 catalytic activity using arachidonic acid as substrate pre-incubated for 10 mins followed by substrate addition and measured after 2 mins by ELISA method. In general terms: An ELISA detects its analyte on a solid surface through an enzyme-linked reagent.

The species named for assay [2] is Rattus norvegicus. In words: Antidiabetic activity in Wistar rat hemi-diaphragm at 2 mg assessed as increase in insulin-induced glucose uptake by GOD/POD enzymatic method. Type of assay: functional, tissue-based. The procedure, abridged:
(§1)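 Wistar rats (150-250 g), fasted overnight, euthanized under ether; diaphragms removed and halved, each half weighed. Glucose in the working solution measured before and after incubation, and uptake taken as initial minus final content at 2 mg drug; expressed as mg/dl/45 min, mean ± SEM.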

The species named for assay [3] is Rattus norvegicus. In words: Antidiabetic activity in Wistar rat hemi-diaphragm at 2 mg assessed as increase in glucose uptake in absence of insulin by GOD/POD enzymatic method. Type of assay: functional, tissue-based. The method in brief: as §1
A short description of assay [4]: Inhibition of soya bean 15-LOX by colorimetric lipoxygenase inhibitor screening assay kit method. Set-up: species or system Glycine max. The procedure, abridged: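 Soybean 15-LOX activity measured with a colorimetric lipoxygenase inhibitor screening kit per the kit instructions.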
Assay [5] concerns Rattus norvegicus. Briefly: Antiinflammatory activity in rat acute inflammation model assessed as inhibition of formalin-induced paw edema at 5 mg/kg, po measured after 4 hrs relative to control. Type of assay: functional. The procedure, abridged: (§2)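 Adult female albino rats, 150-250 g, acclimatized 1 week. Compounds given orally at 5 mg/kg body weight; percentage edema inhibition measured after 4 h. Celecoxib and diclofenac sodium served as positive controls.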

Assay [6] deals with T2, Peroxisome proliferator-activated receptor gamma (Homo sapiens) (UniProt P37231).
T2 sequence (whole entry): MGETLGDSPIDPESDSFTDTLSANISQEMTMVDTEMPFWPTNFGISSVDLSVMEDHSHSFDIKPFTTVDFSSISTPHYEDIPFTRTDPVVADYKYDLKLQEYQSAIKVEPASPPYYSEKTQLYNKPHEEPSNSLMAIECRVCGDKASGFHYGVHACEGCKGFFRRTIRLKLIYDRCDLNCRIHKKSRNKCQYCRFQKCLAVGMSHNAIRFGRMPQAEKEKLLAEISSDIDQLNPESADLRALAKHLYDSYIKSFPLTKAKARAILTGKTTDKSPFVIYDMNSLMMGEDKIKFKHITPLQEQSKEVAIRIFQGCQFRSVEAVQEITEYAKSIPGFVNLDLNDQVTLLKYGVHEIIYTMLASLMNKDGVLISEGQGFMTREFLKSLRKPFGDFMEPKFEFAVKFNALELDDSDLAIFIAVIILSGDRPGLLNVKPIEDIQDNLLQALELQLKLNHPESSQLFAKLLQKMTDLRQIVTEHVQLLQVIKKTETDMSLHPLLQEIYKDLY
In words: Transactivation of GAL4 DBD-fused human PPARgamma LBD expressed in HEK293 cells at 10 uM after 24 hrs by luciferase reporter gene assay relative to pioglitazone. The format is cell-based. The procedure, abridged:
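HEK293(T) cells transiently co-transfected with a Gal4 DBD–human PPARγ LBD hybrid and a Gal4 UAS-driven Renilla luciferase reporter. […] Luciferase activity normalized to Renilla and expressed as fold induction over vehicle; triplicates, repeated at least three times.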
(In general: A reporter such as luciferase makes a cellular process visible.)

The test system of assay [7] is THP-1. In words: Inhibition of PMA-induced human THP1 monocytes differentiation in to macrophages assessed as macrophage metabolic activity preincubated for 6 hrs before PMA stimulation.
The subject of assay [8] is THP-1. Briefly: Inhibition of PMA-induced human THP1 monocytes differentiation in to macrophages assessed as macrophage metabolic activity up to 300 uM preincubated for 6 hrs before PMA stimulation. Type of assay: functional, cell-based. The method in brief:
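THP-1 cells grown in RPMI-1640 with 10% FBS and seeded at 2×10^5 cells/ml. Drug concentrations applied for 6 h before differentiation with PMA 25 ng/ml for 24 h; wells washed 3x with PBS. Attached cells quantified by MTS viability readout, with a no-PMA blank, normalized to DMSO-pretreated PMA cells. Viability at each drug concentration checked separately over 30 h.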

In assay [9] the test system is Rattus norvegicus. Briefly: Antiinflammatory activity in rat acute inflammation model assessed as inhibition of formalin-induced paw edema at 5 mg/kg, po measured after 4 hrs relative to celecoxib. Type of assay: functional. The procedure, abridged:
as §2

Activity calls are given as the source filed them. No cut-off for these calls is given here.

For `O=C1NC(=O)/C(=C/c2ccc(OCc3cn(CC(=O)c4ccc(Cl)cc4)nn3)cc2)S1`, the IC50 (commonly the point on the concentration scale where inhibition reaches its midpoint) in assay [1] worked out at 10.9 µM.
On to `O=C1NC(=S)S/C1=C\c1ccc(OCc2cn(CC(=O)c3ccc(Br)cc3)nn2)cc1`, for which the results for the IC50 in assay [1] and in assay [4] were 14.9 µM and 4.34 µM, respectively. Besides, the outcome in assay [2] and in [3] was Active.
Turning to `Cc1ccc(-c2cc(C(F)(F)F)nn2-c2ccc(S(N)(=O)=O)cc2)cc1` [CELECOXIB], the inhibition in vivo (commonly the drop in the measured response relative to a control, in per cent) at 5 mg/kg in assay [5] was found to be 36.8%.
The compound `O=C1NC(=O)/C(=C/c2ccc(OCc3cn(Cc4ccc(Br)cc4)nn3)cc2)S1` showed an Activity in assay [6] of 25 to 45%.
For the compound `O=C(O)Cc1ccccc1Nc1c(Cl)cccc1Cl` [DICLOFENAC], the IC50 in assay [7] was found to be 143 µM.
For `CCc1ccc(CCOc2ccc(CC3SC(=O)NC3=O)cc2)nc1` (centres undefined), the outcome in assay [2] and in [3] was Active. Also, the inhibition result in assay [8] was “inactive”.
`COc1ccc(-n2cc(COc3ccc(/C=C4\SC(=O)NC4=O)cc3)nn2)cc1` displayed an Activity in assay [6] of 25 to 45%.
On the same count and under the same terms, under `C#CCOc1ccc(/C=C2\SC(=S)NC2=O)cc1` stands 25 to 45%.
Compound `CC(Cc1ccc(O)c(O)c1)C(C)Cc1ccc(O)c(O)c1` (centres undefined) [NORDIHYDROGUAIARETIC ACID] returned an IC50 in assay [4] of 10.2 µM.
Regarding `O=C1NC(=O)/C(=C/c2ccc(OCc3cn(CC(=O)c4ccc(Br)cc4)nn3)cc2)S1`, the IC50 in assay [1] was determined as 13.6 µM; in assay [4] it was 4.97 µM. The outcome in assay [2] and in [3] was Active.
On to `O=C(O)Cc1ccccc1Nc1c(Cl)cccc1Cl` [DICLOFENAC SODIUM], for which the inhibition in vivo at 5 mg/kg in assay [5] is 52.1%; in [9] it was 205%.
The compound `O=C1NC(=O)/C(=C/c2ccc(OCc3cn(-c4ccc(Br)cc4)nn3)cc2)S1` came in with an Activity in assay [6] of 25 to 45%.
`O=C1NC(=S)S/C1=C\c1ccc(OCc2cn(CC(=O)c3ccc(Cl)cc3)nn2)cc1`: the IC50 in assay [1] worked out at 12.4 µM; in assay [4] it was 4.22 µM.
In turn, `O=c1c(O)c(-c2ccc(O)c(O)c2)oc2cc(O)cc(O)c12` [QUERCETIN] yielded an IC50 in [4] of 3.27 µM.
